By Ki is commonly meant a dissociation constant, usually derived from enzyme kinetics or from competition with a known ligand.

The target of data set [1] is σ1 receptor (Cavia porcellus, UniProt Q60492). As to the kind of experiment: Competition binding assay at σ1 receptors with [3H]. Details: species or system guinea pig.
Data set [2] is described as follows: Compound stability in stock buffer for in vitro binding assays. Type of data set: physicochemical. The conditions noted are these: for Purity by HPLC after 25 days in stock buffer: 10^-3 M in water with 1% EtOH and 0.1% or 2.5% AcOH; for State after 25 days in stock buffer: stock buffer 2.5% AcOH, 1% EtOH in water. A digest of the protocol: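 Those prepared as HCl or oxalate salts were held instead in 0.1% AcOH with 1% EtOH. After 25 days in stock buffer, purity of each compound was analysed by analytical HPLC.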

For data set [3], the system named is σ1 receptor. The conditions noted are these: cited from earlier work.
Data set [4] concerns σ2 receptor. The conditions noted are these: cited from earlier work.
Data set [5] has as its target T1, σ2 receptor (Cavia porcellus, UniProt H0V073).
T1 sequence (H0V073 1-176): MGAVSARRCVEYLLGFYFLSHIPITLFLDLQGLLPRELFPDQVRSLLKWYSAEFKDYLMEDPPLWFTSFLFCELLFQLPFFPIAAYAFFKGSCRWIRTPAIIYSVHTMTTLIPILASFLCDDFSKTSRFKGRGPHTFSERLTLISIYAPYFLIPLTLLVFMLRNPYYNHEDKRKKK
As to the kind of experiment: Competition binding assay at σ2 receptors with [3H]DTG / 500 nM. Details: species or system guinea pig.

Sequence of σ1 receptor (Cavia porcellus, UniProt Q60492) (Q60492 whole entry): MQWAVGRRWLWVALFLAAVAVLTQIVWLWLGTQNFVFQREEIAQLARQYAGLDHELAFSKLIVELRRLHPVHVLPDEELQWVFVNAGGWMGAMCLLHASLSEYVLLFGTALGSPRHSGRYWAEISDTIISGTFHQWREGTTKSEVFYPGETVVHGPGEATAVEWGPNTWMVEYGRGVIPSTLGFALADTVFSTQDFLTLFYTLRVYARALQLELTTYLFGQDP

As for `COc1cc2c(cc1OC)CCN(CCCCNC(=O)c1cc(Br)cc(OC)c1OC)CC2` [Compound 4, 5-bromo-N-(4-(7,8-dimethoxy-4,5-dihydro-1H-benzo[d]azepin-3(2H)-yl)butyl)-2,3-dimethoxybenzamide], in data set [1] (compared to 6 (7R-2) and 7 (7R-1)), the “Poorest σ1 affinity by a factor compared to 6 and 7” value came to 2. Besides, the “Purity by HPLC after 25 days in stock buffer” value (shortened to “Purity by HPLC after 25 days”) in data set [2] is “exceeded 95%”.

On to `COc1ccc(CCNCCCCNC(=O)c2cc(Br)cc(OC)c2OC)cc1OC` [Compound 2], for which, in data set [3], the “Change in σ1 affinity relative to 1” value is “no change”. The “Decrease in σ2 affinity relative to 1” value in data set [4] (relative to 1) is recorded as 1700 fold.

For the compound `COc1cc2c(cc1OC)CN(CCCCNC(=O)c1cc(Br)cc(OC)c1OC)C2` [Compound 3, 5-bromo-N-(4-(5,6-dimethoxyisoindolin-2-yl)butyl)-2,3-dimethoxybenzamide], in data set [1] (relative to 1), the “Decrease in σ1 affinity relative to 1” value is given as “approximately 50%”. Moreover, in data set [5] (relative to 1), the “Improvement of σ2 affinity over that of 1” value is recorded as 70%. Moreover, the “Purity by HPLC after 25 days” value in data set [2] was “exceeded 95%”.

As to `COc1cc2c(cc1OC)N(CCCCNC(=O)c1cc(Br)cc(OC)c1OC)CCC2` [Compound 8, 5-bromo-N-(4-(6,7-dimethoxy-3,4-dihydroquinolin-1(2H)-yl)butyl)-2,3-dimethoxybenzamide], the “σ1 affinity decreased by a factor, relative to 1” value in data set [1] (relative to 1 (Mach Lead)) turned out to be 5. Further, in data set [5] (relative to 1 (Mach Lead)), the “σ2 affinity relative to 1 (in words)” value was “totally ablated”. Besides, the “State after 25 days in stock buffer” value in data set [2] is “totally decomposed”.

Take `COc1cc2c(cc1OC)CN(CCCCNC(=O)c1cc(Br)cc(OC)c1OC)CC2` [Compound 1]: the Ki in data set [4] (read-out: Ki (nM) σ2) is 8.2 nM.

For “5-bromo-N-(4-(7,8-dimethoxy-2,3,4,5-tetrahydro-1H-benzo[b]azepin-1-yl)butyl)-2,3-dimethoxybenzamide [Compound 7]”, the “Poorer σ1 affinity relative to 6” value in data set [1] (7 (7R-1) vs. 6 (7R-2)) amounted to 20%. Moreover, the Ki in data set [1] (read-out: Ki (nM) σ1, [3H](+)-PTZ, guinea pig brain membranes, mean ± SEM, n = 4) amounted to 2560 ± 175 nM. The “Poorer σ2 affinity relative to 6” value in data set [5] (7 (7R-1) vs. 6 (7R-2)) was about 30 times. Further, in data set [5] (ratio of Ki values), the “Selectivity Ki σ1 / Ki σ2” value is 0.29. The “Purity by HPLC after 25 days” value in data set [2] is “exceeded 95%”.

Take “5-bromo-N-(4-((3,4-dimethoxyphenethyl)(methyl)amino)butyl)-2,3-dimethoxybenzamide [Compound 9]”: the “Purity by HPLC after 25 days” value in data set [2] is on record as “exceeded 95%”.

As to `COc1cc2c(cc1OC)N(CCCCNC(=O)c1cc(Br)cc(OC)c1OC)CC2` [Compound 5, 5-bromo-N-(4-(5,6-dimethoxyindolin-1-yl)butyl)-2,3-dimethoxybenzamide], in data set [1] (3 (5R-2) vs. 5 (5R-1)), the “Poorer σ1 affinity, 3 vs. 5” value turned out to be 3 times. Further, in data set [2], the “State after 25 days in stock buffer” value is “totally decomposed”.

Turning to `COc1cc2c(cc1OC)CN(CCCCNC(=O)c1cc(Br)cc(OC)c1OC)CCC2` [Compound 6, 5-bromo-N-(4-(7,8-dimethoxy-4,5-dihydro-1H-benzo[c]azepin-2(3H)-yl)butyl)-2,3-dimethoxybenzamide], in data set [2], the “Purity by HPLC after 25 days” value is on record as “exceeded 95%”.

(Values after paper PMC3064429 (Bioorganic & medicinal chemistry, 2011).)
